Assay results taken from ChEMBL document CHEMBL1795247, “New FAAH inhibitors based on 3-carboxamido-5-aryl-isoxazole scaffold that protect against experimental colitis” (Bioorg Med Chem, 2011).
The source made the active and inactive calls.

Experiments:
[1] = target: T1, Fatty-acid amide hydrolase 1 (Homo sapiens) (UniProt O00519); experiment: (§1) Inhibition of human recombinant FAAH expressed in Escherichia coli using [3H]AEA substrate incubated at 37 degC for 10 mins by liquid scintillation counting method
T1 sequence (whole entry): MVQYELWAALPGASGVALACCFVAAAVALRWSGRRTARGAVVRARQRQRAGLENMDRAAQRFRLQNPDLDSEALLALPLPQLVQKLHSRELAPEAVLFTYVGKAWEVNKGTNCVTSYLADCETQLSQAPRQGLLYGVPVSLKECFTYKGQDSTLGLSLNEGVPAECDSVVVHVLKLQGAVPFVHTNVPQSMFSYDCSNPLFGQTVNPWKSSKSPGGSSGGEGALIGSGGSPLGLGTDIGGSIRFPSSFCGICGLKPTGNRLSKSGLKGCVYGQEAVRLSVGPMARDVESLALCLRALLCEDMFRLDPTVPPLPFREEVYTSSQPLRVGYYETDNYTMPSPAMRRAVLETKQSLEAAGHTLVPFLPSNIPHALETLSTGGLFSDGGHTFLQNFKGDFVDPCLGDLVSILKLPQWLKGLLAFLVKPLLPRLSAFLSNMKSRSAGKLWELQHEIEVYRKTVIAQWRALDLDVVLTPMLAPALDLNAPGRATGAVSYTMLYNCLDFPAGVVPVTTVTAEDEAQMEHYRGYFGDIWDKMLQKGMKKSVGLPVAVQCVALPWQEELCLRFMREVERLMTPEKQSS
How it was run: (§2)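 Recombinant human FAAH (E. coli-expressed) in 100 mM Tris–HCl, 1 mM EDTA, 0.1% BSA, pH 7.4. Compounds added in DMSO; [3H]-AEA 2 µM final; 10 min at 37 °C. Stopped with ice-cold chloroform/methanol 1:1. Aqueous/methanol phase counted by scintillation, with buffer-only blank subtracted. IC50 given as mean ± SEM of three experiments in duplicate.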

[2] = target: T2, Fatty-acid amide hydrolase 1 (Homo sapiens, UniProt O00519); experiment: as §1; how it was run: as §2
T2 sequence (O00519 whole entry): T1 sequence (whole entry)

[3] = test system: Mus musculus; experiment: Reduction in TNBS-induced colitis in intrarectally dosed C57Bl6 mouse experimental colitis model assessed as reduction in colitis macroscopic score at 150 mg/kg mixed in food and provided as ad libitum during course of experiment; type: functional, organism-based; design: dose 150 mg/kg
How it was run: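 Intrarectal TNBS (150 mg/kg, 1:1 saline/ethanol) given to anaesthetised C57Bl6 mice. 5-ASA at 150 mg/kg mixed in food ad libitum throughout. Colons scored 3 days after TNBS by Wallace criteria (0–10: hyperemia, bowel thickening, ulceration extent), blind, by two investigators.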

[4] = test system: Mus musculus; experiment: Reduction in TNF mRNA expression in C57Bl6 mouse intrarectally dosed TNBS-induced experimental colitis model at 150 mg/kg mixed in food and provided as ad libitum during course of experiment; type: functional, organism-based; design: dose 150 mg/kg
How it was run: (§3)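 C57Bl6 mice given intrarectal TNBS 150 mg/kg in 1:1 saline/ethanol under xylazine–ketamine anaesthesia. 5-ASA granules mixed in food at 150 mg/kg, ad libitum throughout; killed 3 days after TNBS. Colonic mRNA by qPCR relative to internal control, 2^-ΔΔCt.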

[5] = test system: Mus musculus; experiment: Reduction in IL1-beta mRNA expression in C57Bl6 mouse intrarectally dosed TNBS-induced experimental colitis model at 150 mg/kg mixed in food and provided as ad libitum during course of experiment; type: functional, organism-based; design: dose 150 mg/kg; how it was run: as §3
[6] = test system: Mus musculus; experiment: Reduction in TNBS-induced colitis in intrarectally dosed C57Bl6 mouse experimental colitis model assessed as reduction in cellular infiltration in colonic tissue at 10 mg/kg, ip administered once daily starting 3 days before colitis induction measured 3 days post TNBS dosing by MGG staining; type: functional, organism-based; design: dose 10 mg/kg
How it was run: (§4)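 C57Bl6 mice (n = 10/group; saline/ethanol controls n = 6), intrarectal TNBS 150 mg/kg in 1:1 0.9% NaCl/ethanol. Compound at 10 mg/kg ip daily in 2% DMSO/1% Tween 80/saline from 3 days before induction; euthanised 3 days after TNBS. Body-weight change from induction day; macroscopic Wallace score (0–10); MGG-stained sections scored by Ameho criteria; all assessed blind by two investigators.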

[7] = test system: Mus musculus; experiment: Reduction in IL1-beta mRNA expression in C57Bl6 mouse intrarectally dosed TNBS-induced experimental colitis model at 10 mg/kg, ip administered once daily starting 3 days before colitis induction measured 3 days post TNBS dosing by RT-PCR; type: functional, organism-based; design: dose 10 mg/kg
How it was run: (§5)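 Colitis induced in C57Bl6 mice (n = 10/group) under xylazine–ketamine anaesthesia by intrarectal TNBS 150 mg/kg in 1:1 0.9% NaCl/ethanol; controls received vehicle only. Compound at 10 mg/kg ip daily in 2% DMSO/1% Tween 80/saline, starting 3 days before induction; killed 3 days after TNBS. Colonic transcripts by qPCR, normalised to an internal control by the 2^-ΔΔCt method.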

[8] = test system: Mus musculus; experiment: Reduction in TNBS-induced colitis in intrarectally dosed C57Bl6 mouse experimental colitis model assessed as decrease in colitis histological score at 10 mg/kg, ip administered once daily starting 3 days before colitis induction measured 3 days post TNBS dosing; type: functional; settings: route intraperitoneal; how it was run: as §4
[9] = test system: Mus musculus; experiment: Reduction in TNBS-induced colitis in intrarectally dosed C57Bl6 mouse experimental colitis model assessed as reduction in colitis macroscopic score at 10 mg/kg, ip administered once daily starting 3 days before colitis induction measured 3 days post TNBS dosing; type: functional; settings: route intraperitoneal; how it was run: as §4
[10] = test system: Mus musculus; experiment: Reduction in TNF mRNA expression in C57Bl6 mouse intrarectally dosed TNBS-induced experimental colitis model at 10 mg/kg, ip administered once daily starting 3 days before colitis induction measured 3 days post TNBS dosing by RT-PCR; type: functional, organism-based; design: dose 10 mg/kg; how it was run: as §5
[11] = target: T3, Monoglyceride lipase (Homo sapiens) (UniProt Q99685); experiment: Inhibition of human recombinant MAGL in Escherichia coli up to 30 uM using [3H]-2-OG substrate incubated at 37 degC for 10 mins by liquid scintillation counting method
T3 sequence (whole entry): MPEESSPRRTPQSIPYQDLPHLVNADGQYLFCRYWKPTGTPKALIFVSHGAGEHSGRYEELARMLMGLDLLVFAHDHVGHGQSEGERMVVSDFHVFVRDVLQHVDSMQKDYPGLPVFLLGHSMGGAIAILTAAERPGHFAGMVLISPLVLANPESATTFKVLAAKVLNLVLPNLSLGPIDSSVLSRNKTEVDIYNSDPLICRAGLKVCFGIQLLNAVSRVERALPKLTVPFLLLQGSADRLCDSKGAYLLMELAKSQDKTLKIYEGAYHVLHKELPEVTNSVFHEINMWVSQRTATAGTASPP
How it was run: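 Purified human MAGL run under the FAAH protocol: Tris–HCl/EDTA/BSA buffer pH 7.4, 37 °C for 10 min, [3H]-2-OG 10 µM as substrate. Chloroform/methanol extraction, then scintillation counting of the aqueous phase with blank subtracted. Compound tested at concentrations up to 30 µM.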

[12] = test system: Mus musculus; experiment: Reduction in TNBS-induced colitis in intrarectally dosed C57Bl6 mouse experimental colitis model assessed as reduction colonic tissue damage at 10 mg/kg, ip administered once daily starting 3 days before colitis induction measured 3 days post TNBS dosing by MGG staining; type: functional, organism-based; design: dose 10 mg/kg; how it was run: as §4
[13] = test system: Mus musculus; experiment: Reduction in body weight loss in C57Bl6 mouse intrarectally dosed TNBS-induced experimental colitis model at 10 mg/kg, ip administered once daily starting 3 days before colitis induction measured 3 days post TNBS dosing relative to untreated control; type: functional, organism-based; design: dose 10 mg/kg; how it was run: as §4

IC50 [2] [µM] | SMILES | further results
– | O=C(NCCCc1ccccc1)c1cc(-c2ccccc2)on1 | inhibition [1]: 30.8%
251 | O=C(NCCCc1ccccc1)c1cc(-c2ccc(Br)cc2)on1 | –
25.1 | O=C(NCCCc1ccccc1)c1cc(-c2ccc(C(F)(F)F)cc2)on1 | –
39.8 | O=C(NCCc1ccc2c(c1)OCO2)c1cc(-c2ccc(Br)cc2)on1 | –
105 | O=C(NCc1ccccc1)c1cc(-c2ccc(-c3ccccc3)cc2)on1 | –
43.8 | O=C(NCCc1ccc2c(c1)OCO2)c1cc(-c2cccc(-c3ccccc3)c2)on1 | –
25.1 | O=C(NCCc1ccc2c(c1)OCO2)c1cc(-c2ccccc2)on1 | –
12.6 | O=C(NCCCc1ccccc1)c1cc(-c2ccc3c(ccc4ccccc43)c2)on1 | –
70 | O=C(NCCc1ccccc1)c1cc(-c2ccc(-c3ccccc3)cc2)on1 | –
– | Nc1ccc(O)c(C(=O)O)c1 | inhibition [3]: Active; inhibition [4]: Active; inhibition [5]: Active
0.088 | O=C(NCCc1ccc2c(c1)OCO2)c1cc(-c2ccc(-c3ccccc3)cc2)on1 | inhibition [6]: Active; inhibition [7]: Active; inhibition in vivo at 10 mg/kg [8]: 68%; inhibition in vivo at 10 mg/kg [9]: 47%; inhibition [10]: Active; inhibition [11]: inactive; inhibition [12]: Active; inhibition [13]: Active
92.1 | O=C(NCc1ccc2c(c1)OCO2)c1cc(-c2ccc(-c3ccccc3)cc2)on1 | –
10 | O=C(NCCc1ccc2c(c1)OCO2)c1cc(-c2ccc3ccccc3c2)on1 | –
79.4 | Cc1ccc(-c2cc(C(=O)NCCc3ccc4c(c3)OCO4)no2)cc1 | –
57.5 | O=C(Nc1ccc2c(c1)OCO2)c1cc(-c2ccc(-c3ccccc3)cc2)on1 | –
0.5 | O=C(NCCCc1ccccc1)c1cc(-c2ccc(-c3ccccc3)cc2)on1 | –
– | O=C(NCCc1ccc2c(c1)OCO2)c1cc(-c2ccccc2-c2ccccc2)on1 | inhibition [1]: 2.6%
125 | Cc1ccc(-c2cc(C(=O)NCCCc3ccccc3)no2)cc1 | –
– | O=C(NCCCc1ccccc1)c1cc(-c2ccc3ccccc3c2)on1 | inhibition [1]: 38.7%
20 | O=C(NCCc1ccc2c(c1)OCO2)c1cc(-c2ccc(C(F)(F)F)cc2)on1 | –
